APJ ag: APJ receptor agonism. AID 2520. P35414. activation, % at 20 µM. CHO-K1 APJ PathHunter beta-arrestin, luminescence; 0% DMSO wells, 100% apelin. 330,000 tested, 0.11% active;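 active = activation more than six SD over the plate average, tested at 20 µM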;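 note: 0% = DMSO alone and 100% = apelin-13 at 10 nM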
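Incubation: overnight seeding, 90 min compound at 25 °C, 1 h detection; test system: PathHunter CHO-K1 APJ (AGTRL-1) beta-arrestin reporter cells; amount: 1000 cells/well; doses: one dose, 20 µM compound, 1% DMSO; measured by: beta-gal luminescence; measure: agonist-driven arrestin binding to APJ; benchmarks: negative DMSO alone, positive Apelin-13 at 10 nM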
EBI2 block: EBI2 (human) antagonism. P32249. EBI2 beta-arrestin recruitment, luminescence, 7a,25-OHC stimulated. inhibition, % at 5 µM. 360,000 tested, 0.81% active; in the data active = inhibition above about 38%;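 note: enzyme fragment complementation signal reports receptor beta-arrestin coupling in cells; 0% = agonist plus DMSO wells and 100% = wells without agonist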
CXCR6 block: blocks human CXCR6 beta-arrestin recruitment. O00574. CHO-K1 PathHunter CXCR6 beta-arrestin, luminescence. inhibition, % at 20 µM. 360,000 tested, 0.36% active. AID 602244; in the data active = inhibition above about 34%, passing the limit was not always enough;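 note: antagonist mode with CXCL16 agonist at 10 nM final; 0% = 10 nM CXCL16 with DMSO and 100% = unstimulated wells without agonist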
CCR6 antagonist: CCR6 (human) receptor antagonism. P51684. CHO-K1 CCR6 PathHunter beta-arrestin, luminescence, CCL20-stimulated. inhibition, % at 20 µM. 340,000 tested, 0.49% active. AID 493098;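 active = compounds whose inhibition of the agonist-driven luminescence signal at 20 µM reaches about 50%, limit read from the data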;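 note: cells stimulated with CCL20 at 14 nM final; plate controls were DMSO with CCL20 for no effect and DMSO without agonist for full effect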
Target sequence (P51684 whole entry, looked up): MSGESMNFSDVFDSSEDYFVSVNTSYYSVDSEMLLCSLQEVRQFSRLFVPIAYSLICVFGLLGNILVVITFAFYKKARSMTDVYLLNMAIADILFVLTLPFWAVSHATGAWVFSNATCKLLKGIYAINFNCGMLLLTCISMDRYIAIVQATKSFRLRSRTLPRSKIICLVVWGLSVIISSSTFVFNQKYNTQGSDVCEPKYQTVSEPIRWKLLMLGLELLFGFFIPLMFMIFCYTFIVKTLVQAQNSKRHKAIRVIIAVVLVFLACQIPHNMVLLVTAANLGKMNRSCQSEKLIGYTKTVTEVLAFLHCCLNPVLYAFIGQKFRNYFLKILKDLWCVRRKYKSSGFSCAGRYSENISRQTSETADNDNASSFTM
APJ antagonist: antagonists of human APJ apelin receptor | P35414 | CHO-K1 APJ beta-arrestin complementation, luminescence | inhibition, % at 20 µM | 330,000 tested, 0.32% active | AID 2521;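 active = inhibition above about 40% at 20 µM, limit read from the data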;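 note: cells challenged with 10 nM apelin-13 agonist together with compound; plate controls were apelin-13 plus DMSO wells for no effect and DMSO wells lacking apelin-13 for full effect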
* hit, by the source's call; . = no result shown. Rows were chosen to be rich in hits. Some 1.5% of all compounds tested hit in one or more screens of this group.

SMILES	APJ ag	EBI2 block	CXCR6 block	CCR6 antagonist	APJ antagonist
CCOc1cc(C(=O)CSc2nnc(CNc3ccc(Cl)cc3)o2)ccc1NC(=O)CC	2	56*	-8	5	4
Cc1ccc(NC2=C(Cl)C(=O)N(C3CCCCC3)C2=O)cc1	-3	5	0	5	-11
COc1cccc(-c2nn3c(-c4cc(C)[nH]n4)nnc3s2)c1	29	6	-7	-8	5
Cc1cc2c(cc1C)NC(c1c(C)n(C)n(-c3ccccc3)c1=O)C1=C(CC(C)(C)CC1=O)N2 (stereo not drawn)	-1	16	12	77*	8
CCC(/C=C1\Sc2ccc(OC)cc2N1CCO)=C\c1sc2ccc(OC)cc2[n+]1CCO	-2	9	9	68*	-33
C/C=C(/CCC1NCCc2c1[nH]c1ccccc21)[Si](C)(C)C (stereo not drawn)	.	3	19	51*	.
O=C(c1ccc(Cn2c(=O)[nH]c3ccccc3c2=O)cc1)N1CCN(c2ccccc2)CC1	-2	7	-15	-3	-24
O=C(C#Cc1ccccc1)c1cccc([N+](=O)[O-])c1	0	32	91*	93*	35
S=C(NCCCN1CCOCC1)Nc1ccc(Cl)cc1	-2	-2	74*	7	-24
CC(=O)N1CCN(c2ccc(N=Cc3c(O)n(Cc4ccccc4)c(=O)[nH]c3=O)cc2)CC1	.	1	12	15	.
O=C(CN1CCCc2ccccc21)N/N=C/c1ccc(O)cc1O	-1	-3	-12	-8	-8
CNC(=S)Nc1ccc(OCc2ccccc2)cc1	-2	-1	-11	11	9
CC(=O)Nc1nnc(COc2ccccc2)s1	-2	0	-6	-4	5
CCOC(=O)c1ccc2ncc(C(=O)OCC)c(Nc3ccc(N4CCOCC4)cc3)c2c1	7	19	3	12	3
COc1ccc(-n2c(O)c(/C=N/Nc3nc(C)cc(C)n3)c3ccccc3c2=O)cc1OC	-3	2	37*	73*	22
N=c1n(Cc2ccc(Cl)cc2)c2ccccc2n1CC(O)COc1ccccc1 (stereo not drawn)	15*	-4	-21	-3	-6
CC(=O)OCCCNc1cc(SCc2ccco2)c2nonc2c1[N+](=O)[O-]	-2	8	28	55*	15
SC(COCc1ccccc1)CN1CCN(Cc2ccc3c(c2)OCO3)CC1 (stereo not drawn)	-3	10	26	64*	-9
CC1=NN(C(=O)c2ccccc2)C(O)(c2ccc(Br)cc2)C1 (stereo not drawn)	-5	14	34	55*	24
Cc1cccc2c1-c1sc(C(=O)Nc3ccccc3N3CCN(C)CC3)cc1CO2	-3	7	2	20	15
COc1ccc(-n2c(=S)[nH]c(=O)c3cccnc32)cc1	-4	-2	-12	1	8
O=C1/C(=C/c2ccc(N3CCOCC3)o2)SC(=Nc2ccccc2)N1CCc1c[nH]c2ccccc12	4	83*	5	15	-8
N#Cc1nc(COc2ccccc2)oc1N1CCN(Cc2ccccc2)CC1	0	37	7	14	8
COc1ccc(-n2nc3c(N4CCC(C(=O)NCc5ccccc5C)CC4)nnc(C)c3c2C)cc1	-1	19	12	51*	13
COc1ccccc1N=Nc1nc(-c2ccccc2)c(-c2ccccc2)[nH]1	.	38	34	67*	.
SMILES	APJ ag	EBI2 block	CXCR6 block	CCR6 antagonist	APJ antagonist
O=C(NCCC(=O)N1CCCCCCC1)c1ccc(Br)cc1	-3	4	5	8	16
CN(CCOc1ccccc1)C(=O)C1CCN(C(=O)c2ccc(Cl)cc2)CC1	-4	64*	-10	17	10
O=C(COc1ccc(Cl)cc1Br)N1CCN(c2ncccn2)CC1	13	31	-3	22	15
CC(C)N1C(=O)/C(=C\c2nc3ccccc3c(=O)n2-c2ccccc2)c2ccccc21	.	55*	12	24	.
Cc1ccc(NS(=O)(=O)c2ccc(C(=O)N3CCC3)cc2)cc1	7	-1	-6	-13	8
Cc1ccccc1C(=O)NCC(=O)OCC(=O)NNC(=O)c1ccccc1F	.	-11	-3	.	.
COc1ccc(C(=O)/C=C/c2cc(OC)c(O)c(OC)c2)c(F)c1	-1	11	21	51*	-4
COc1ccc([C@H]2CC(=O)C=C(c3cc4ccccc4s3)C2)cc1	-4	63*	6	10	4
OCCNc1nc(NCc2ccccc2)c2ccccc2n1	-2	2	3	10	19
COc1ccc(CC2=CC(=O)c3ccccc3C2=O)cc1	5	23	41*	38	20
CCN(CC)c1ccc(/C=C(\C#N)C(N)=S)cc1	2	16	35	52*	-33
Cc1ccc(C(=O)Nc2sc(C)c(C)c2C(=O)c2ccccc2)cc1	-2	37	10	15	17
O=[N+]([O-])c1ccc(-c2cnc(SCc3ccccc3Cl)[nH]2)cc1	-6	28	-4	26	2
Cc1ccc(-c2nc3cnccn3c2Nc2c(C)cccc2C)o1	2	5	31	67*	-16
CC1C[C@@]2(NC(=O)NC2=O)C(C)CN1C (stereo partly drawn)	-6	-4	-2	-18	-3
NNc1nc(-c2ccccc2)cs1	-5	3	19	59*	30
O=C1C=C(c2ccc(-c3ccccc3)cc2)C[C@@H](c2ccc(F)cc2)C1	-3	24	4	11	2
Cc1ccc2cccc(OC(=O)c3ccc4c(c3)OCCO4)c2n1	-4	-13	35	52*	26
COc1cccc(/C=N/Nc2nc(Nc3ccccc3)nc(-n3nc(C)cc3C)n2)c1O	-9	66*	57*	67*	18
CC(=O)NC(CCS(C)(=O)=O)C(=O)Nc1cccc(C)c1C (stereo not drawn)	-2	-5	3	-1	3
COC(=O)C1=C(C)NC2=C(C(=O)CC(c3cccs3)C2)C1c1ccsc1 (stereo not drawn)	.	22	33	58*	.
CC(=O)N1CCOc2ccc(S(=O)(=O)N3CCC(C(=O)Nc4ccc(C)cc4)CC3)cc21	-3	-3	-2	-3	14
O=S1(=O)C=C(Sc2nc3ccccc3s2)c2ccccc21	-3	.	.	72*	20
COc1cc(/C=C2/C(=O)ON=C2c2ccccc2)ccc1O	-4	-5	33	55*	25
Cc1ccc(S(=O)(=O)Nc2ccc3c4c(cccc24)CC3)c(C)c1	-4	2	-3	1	-7
Cc1ccc(-c2cc3nc(-c4ccccc4)cc(N)n3n2)cc1	-1	2	2	-9	2
CC(=O)N/C(=N/c1nc(C)cc(C)n1)Nc1cc(C)cc(C)c1	-5	2	7	12	10
